The values that follow come from ChEMBL document CHEMBL1122573, “Novel N-hydroxyguanidine derivatives as anticancer and antiviral agents” (J Med Chem, 1984).

pIC50: −log10 of the molar value. Values after ≈ are worked out from the molar mass of the structure shown.

The species named for series [1] is Gallus gallus. Put plainly: Compound dose that inhibits transformation of chick embryo fibroblasts by Rous sarcoma virus, after 15 hr of incubation was determined in vitro. Compound dose that causes 16 % inhibition was reported. The series is classed as functional. An outline of the steps:
(§1)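 Focus-formation assay with Rous sarcoma virus Schmidt-Ruppin subgroup D on confluent secondary chicken fibroblast monolayers (5 × 10^5 cells/plate). Compounds in DMSO (final <1%) were serially diluted from 10^-2 to 10^-5 M solutions before addition. Infection was ~150–200 focus-forming units per dish for 15 h at 37 °C. A 0.9% agar overlay held the same compound dilutions and was re-fed at day 3. Foci were scored 7–10 days post-infection, with virus-only and drug-only controls.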

For series [2], the species on record is Gallus gallus. The series can be described thus: Compound dose that inhibits transformation of chick embryo fibroblasts by Rous sarcoma virus, after 15 hr of incubation was determined in vitro. Compound dose that causes 50 % inhibition was reported. It counts as functional. Particulars: read-out: ID50 (the source's name). An outline of the steps: as §1
The species named for series [3] is Gallus gallus. Put plainly: Compound dose that inhibits transformation of chick embryo fibroblasts by Rous sarcoma virus, after 15 hr of incubation was determined in vitro. Compound dose that causes 84 % inhibition was reported. It counts as functional. In outline: as §1
The subject of series [4] is L1210. The series can be described thus: Activity against cultured L1210 leukemic cells was determined in vitro, after 48 h of incubation. Compound dose that causes 16 % inhibition was reported. The series is classed as functional, Mus musculus. In outline:
(§2)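 L1210 cells in RPMI with 10% fetal calf serum, amino acids, vitamins and penicillin-streptomycin, seeded at 4.0–6.0 × 10^4 cells/mL in duplicate per concentration. At least six concentrations in 1:5 dilutions; 24–48 h humidified incubation under 5% CO2. Cells were counted with a Coulter counter, with untreated and Me2SO controls. ID values were derived by a previously described method.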

Series [5] has as its system L1210. Put plainly: Activity against cultured L1210 leukemic cells was determined in vitro, after 48 hr of incubation. Compound dose that causes 50 % inhibition was reported. It counts as functional. Particulars: Mus musculus, L1210, 48 h; read-out: ID50 (the source's name). In outline:
as §2

The subject of series [6] is L1210. The series can be described thus: Activity against cultured L1210 leukemic cells was determined in vitro, after 48 hr of incubation. Compound dose that causes 84 % inhibition was reported. The series is classed as functional, Mus musculus. In outline:
as §2

Series [7] in a line: Compound dose that causes lethality by 50 %, was tested in mice. Conditions: mouse, in vivo. The series is classed as ADME, organism-based. An outline of the steps: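 C57 Bl/6J mice, six per dose level. Drug was ground with an equal weight of acacia and suspended in saline, then dosed intraperitoneally by body weight.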
The test system of series [8] is Moloney murine sarcoma virus. The series can be described thus: Compound was tested for 50% inhibitory dose against Moloney sarcoma virus. It counts as functional. Particulars: read-out: ID50 (the source's name).

As for `N/C(=N\O)N/N=C/c1cccs1`, the ID16 in the series listed under Gallus gallus [1] stood at 3.64 µM; in the series on L1210 [4], 81.7 µM. Moreover, the pIC50 is 4.93 in the series listed under Gallus gallus [2] and 4.47 in the series on L1210 [5]. Also, the ID84 in the series listed under Gallus gallus [3] stood at 38.04 µM; in the series with L1210 [6] it was 143 µM.

In the case of `N/C(=N/N=C/c1ccccn1)NO`, the ID16 was 1.01 µM in the series listed under Gallus gallus [1] and 4.4 µM with L1210 [4]. Besides, the pIC50 in the series filed under Gallus gallus [2] was 5.56; with L1210 [5], 4.96. The ID84 in the series listed under Gallus gallus [3] came out at 7.55 µM; in the series on L1210 [6], 27 µM. Besides, in series [7], the LD50 (as a rule, the dose at which mortality reaches 50%) was determined as 315 mg/kg.

Take `N=C(N)NO` [HYDROXYGUANIDINE]: in series [8], the IC50 was 2 µg/mL (≈ 26.6 µM).

Turning to `CCCCOc1cccc(/C=N/N=C(\N)NO)c1`, the figures for the ID16 in the series filed under Gallus gallus [1] and in the series on L1210 [4] were 2.66 µM and 3 µM, respectively. The pIC50 in the series listed under Gallus gallus [2] was 4.99; in the series on L1210 [5] it was 5.07. Moreover, the ID84 was 38.96 µM in the series listed under Gallus gallus [3] and 24.3 µM in the series with L1210 [6].

For `NC(/N=N/c1c(O)[nH]c2ccc(F)cc12)=N\O`, the ID16 is 5.36 µM in the series filed under Gallus gallus [1] and 17.8 µM with L1210 [4]. Moreover, the pIC50 is 4.74 in the series filed under Gallus gallus [2] and 4.32 in the series with L1210 [5]. Also, the ID84 in the series filed under Gallus gallus [3] was found to be 62.25 µM; in the series on L1210 [6], 132 µM.

In the case of `COc1cccc(/C=N/NC(=N)NO)c1`, the results for the ID16 in the series listed under Gallus gallus [1] and in the series on L1210 [4] were 7.15 µM and 4.2 µM, respectively. Also, the pIC50 in the series filed under Gallus gallus [2] was 4.75; in the series with L1210 [5], 4.80. Moreover, the ID84 in the series filed under Gallus gallus [3] worked out at 44.06 µM; in the series on L1210 [6], 60.9 µM.

Turning to `CCCCCCOc1cccc(/C=N/N=C(\N)NO)c1`, the ID16 amounted to 1.18 µM in the series listed under Gallus gallus [1] and 2.96 µM with L1210 [4]. Further, the values for the pIC50 in the series filed under Gallus gallus [2] and in the series with L1210 [5] were 5.10 and 5.11, respectively. For the same compound, the ID84 in the series filed under Gallus gallus [3] came to 54.56 µM; in the series with L1210 [6] it was 20.6 µM.

For `N/C(=N\O)N/N=C/c1cccc(I)c1`, the ID16 came out at 0.9 µM in the series listed under Gallus gallus [1] and 4.07 µM with L1210 [4]. In addition, the pIC50 in the series filed under Gallus gallus [2] was 5.46; with L1210 [5], 4.90. Moreover, the ID84 in the series listed under Gallus gallus [3] worked out at 13.33 µM; in the series on L1210 [6], 38.5 µM. The same compound had an LD50 in series [7] of 190 mg/kg.

The compound `NC(=O)NO` [HYDROXYUREA] yielded an ID16 in the series on L1210 [4] of 1.99 µM. Besides, the pIC50 in the series on L1210 [5] was 4.22. The ID84 in the series on L1210 [6] is 181 µM.

Take `N=C(NN)NO`: the ID16 in the series filed under Gallus gallus [1] came out at 15.63 µM; with L1210 [4], 57.1 µM. The pIC50 in the series listed under Gallus gallus [2] was 3.71; in the series with L1210 [5] it was 3.90. Further, the ID84 was found to be 2438 µM in the series filed under Gallus gallus [3] and 311 µM with L1210 [6].

In the case of `N/C(=N\O)N/N=C/C1CCCCC1`, the ID16 in the series filed under Gallus gallus [1] turned out to be 9.11 µM; in the series with L1210 [4], 9.34 µM. Besides, the pIC50 is 4.63 in the series listed under Gallus gallus [2] and 4.67 in the series with L1210 [5]. For the same compound, the figures for the ID84 in the series listed under Gallus gallus [3] and in the series on L1210 [6] were 60.4 µM and 48.4 µM, respectively.

`N/C(=N\O)N/N=C/c1cccc(C(F)(F)F)c1`: the ID16 in the series listed under Gallus gallus [1] turned out to be 8.19 µM; in the series on L1210 [4], 2.35 µM. The pIC50 in the series filed under Gallus gallus [2] is 4.74; in the series on L1210 [5] it was 4.82. The ID84 is 40.61 µM in the series filed under Gallus gallus [3] and 96.4 µM with L1210 [6].

With `Cc1ccsc1/C=N/N=C(/N)NO`, the figures for the ID16 in the series filed under Gallus gallus [1] and with L1210 [4] were 5.89 µM and 16.89 µM, respectively. The pIC50 in the series listed under Gallus gallus [2] was 4.73; with L1210 [5], 4.48. Besides, the figures for the ID84 in the series listed under Gallus gallus [3] and in the series with L1210 [6] were 57.9 µM and 65.3 µM, respectively.

On to `N=C(N)NO.O=S(=O)(O)O` [HYDROXYGUANIDINE SULFATE], for which the ID16 was 192.7 µM in the series filed under Gallus gallus [1] and 95.8 µM with L1210 [4]. For the same compound, the figures for the pIC50 in the series filed under Gallus gallus [2] and in the series with L1210 [5] were 3.43 and 4.23, respectively. Moreover, the ID84 was determined as 725.8 µM in the series listed under Gallus gallus [3] and 370 µM with L1210 [6].

On to `Cc1cccc(/C=N/N=C(\N)NO)n1`, for which the values for the ID16 in the series filed under Gallus gallus [1] and with L1210 [4] were 36 µM and 19.76 µM, respectively. Also, the pIC50 in the series filed under Gallus gallus [2] is 3.94; in the series with L1210 [5], 4.38. Further, the ID84 in the series filed under Gallus gallus [3] was found to be 361.3 µM; in the series with L1210 [6], 89.6 µM.
